Measurements gathered from unrelated publications.
ADORA3: Adenosine receptor A3 (ADORA3, Homo sapiens, UniProt P0DMS8)
DRD2: D(2) dopamine receptor (DRD2, Homo sapiens, UniProt P14416)
Liver carboxylesterase: Liver carboxylesterase (Sus scrofa, UniProt Q29550)

| Structure (SMILES) | target | read-out | action | method | pH | notes | Ki [µM] |
| --- | --- | --- | --- | --- | --- | --- | --- |
| CCCCN1CCCn2c1nc1c2c(=O)n(C)c(=O)n1C | ADORA3 | ligand displacement |  | radioligand |  | cell membranes | > 10 |
| NCCCC[C@H](NC(=O)[C@@H]1CCCN1C(=O)[C@@H]1CSSC[C@H](NC(=O)CNC(=O)CNC(=O)CN)C(=O)N[C@@H](Cc2ccc(O)cc2)C(=O)N[C@@H](Cc2ccccc2)C(=O)N[C@@H](CCC(N)=O)C(=O)N[C@@H](CC(N)=O)C(=O)N1)C(=O)NCC(N)=O | Vasopressin V2 receptor (AVPR2, Homo sapiens, UniProt P30518) | ligand displacement |  | radioligand |  | cell membranes | 6.9 |
| CC(C)CN1CCCn2c1nc1c2c(=O)n(C)c(=O)n1C | ADORA3 | ligand displacement |  | radioligand |  | cell membranes | > 10 |
| CCNC(=O)[C@H]1O[C@@H](n2cnc3c(N)nc(NN=C[C@H]4CCC=CO4)nc32)[C@H](O)[C@@H]1O | ADORA3 | ligand displacement |  | radioligand |  |  | 0.00451 |
| C=CCN1CCCn2c1nc1c2c(=O)n(C)c(=O)n1C | ADORA3 | ligand displacement |  | radioligand |  | cell membranes | > 10 |
| OC[C@H]1OC(O)[C@H](O)[C@@H](O)[C@H]1O (stereo partly shown) | Alpha-galactosidase A (GLA, Homo sapiens, UniProt P06280) | enzyme activity | inhibitor |  |  |  | 16000 |
| CC[C@H](C)[C@H](NC(=O)CN)C(=O)N[C@H](C(=O)N[C@@H](CC(N)=O)C(=O)N[C@H](C(=O)N[C@@H](CC(C)C)C(=O)N[C@@H](CCC(N)=O)C(=O)N[C@@H](CCCCN)C(=O)N[C@@H](Cc1ccc(O)cc1)C(=O)N[C@@H](Cc1ccc(O)cc1)C(=O)N[C@@H](CO)C(=O)N[C@@H](CCCNC(=N)N)C(=O)N[C@H](C(=O)N[C@@H](CCCNC(=N)N)C(=O)NCC(=O)NCC(=O)N[C@@H](CCCNC(=N)N)C(=O)N[C@@H](CO)C(=O)N[C@@H](C)C(=O)N[C@H](C(=O)N[C@@H](CC(C)C)C(=O)N[C@@H](CO)C(=O)N[C@H]1CSSC[C@@H](C(=O)N[C@@H](CCCNC(=N)N)C(=O)N[C@@H](CCCNC(=N)N)C(=O)N[C@@H](CCCCN)C(=O)N[C@@H](CCCCN)C(N)=O)NC(=O)[C@H](CO)NC(=O)[C@H](CCCCN)NC(=O)[C@H](CCCNC(=N)N)NC(=O)CNC(=O)[C@H](CCCNC(=N)N)NC(=O)[C@H]([C@@H](C)O)NC(=O)[C@H](CO)NC(=O)[C@H](CO)NC(=O)[C@H](CCCCN)NC(=O)CNC(=O)[C@H]([C@@H](C)CC)NC(=O)[C@H](CCC(N)=O)NC(=O)[C@H](CCC(=O)O)NC(=O)[C@H](CCC(=O)O)NC(=O)[C@H](CCCCN)NC(=O)[C@@H]2CCCN2C(=O)[C@H](CC(C)C)NC1=O)C(C)C)C(C)C)[C@@H](C)O)[C@@H](C)CC | Melanocyte-stimulating hormone receptor (MC1R, Homo sapiens, UniProt Q01726) | ligand displacement in cells |  |  |  |  | 0.198 |
| Oc1ccc(CCC2=NCCN2CCc2ccccc2)cc1 | DRD2 | ligand displacement |  | radioligand |  |  | 0.794 |
| CC(C)N1CCCn2c1nc1c2c(=O)n(C)c(=O)n1C | ADORA3 | ligand displacement |  | radioligand |  | cell membranes | > 10 |
| O=C1c2ccccc2CCN1CCCCN1CCN(c2cccc(Cl)c2Cl)CC1 | 5-hydroxytryptamine receptor 1E (HTR1E, Homo sapiens, UniProt P28566) | ligand displacement |  | radioligand |  |  | 3.45 |
| CCCCC[C@H](O)/C=C/[C@H]1C=CC(=O)[C@@H]1C/C=C\CCCC(=O)O | Liver carboxylesterase | enzyme activity | inhibitor | HPLC | pH 7.4 |  | 12 |
| CC(C)CC(C)N1CCCn2c1nc1c2c(=O)n(C)c(=O)n1C (stereo not shown) | ADORA3 | ligand displacement |  | radioligand |  | cell membranes | > 10 |
| CCCC[C@H](NC(=O)[C@H](CO)NC(=O)[C@H](Cc1ccc(O)cc1)NC(=O)[C@H](CO)NC(C)=O)C(=O)N[C@@H](CCC(=O)O)C(=O)N[C@@H](Cc1c[nH]cn1)C(=O)N[C@@H](C)C(=O)N[C@@H](CCCNC(=N)N)C(=O)N[C@@H](Cc1c[nH]c2ccccc12)C(=O)NCC(=O)N[C@@H](CCCCN)C(=O)N1CCC[C@H]1C(=O)N[C@H](C(=O)NCC(=O)N[C@@H](CCCCN)C(=O)N[C@@H](CCCCN)C(=O)N[C@@H](CCCNC(=N)N)C(N)=O)C(C)C | Melanocortin receptor 3 (MC3R, Homo sapiens, UniProt P41968) | ligand displacement in cells |  | radioligand |  |  | > 1 |
| COC(=O)[C@H](CSC/C=C(\C)CC/C=C(\C)CCC=C(C)C)NC(=O)c1ccc(-c2ccccc2)cc1 | Liver carboxylesterase | enzyme activity | inhibitor | HPLC |  |  | 190 |
| CCCC(C)N1CCCn2c1nc1c2c(=O)n(C)c(=O)n1C (stereo not shown) | ADORA3 | ligand displacement |  | radioligand |  | cell membranes | > 10 |
| CC/C=C\C/C=C\C/C=C\C/C=C\C/C=C\CCCC(=O)O | Liver carboxylesterase | enzyme activity | inhibitor | HPLC | pH 7.4 |  | 0.34 |
| CNC(=O)[C@@]12C[C@@H]1[C@@H](n1cnc3c(NCc4cccc(C#CCCCCc5cn(C67CC8CC(CC(C8)C6)C7)nn5)c4)nc(Cl)nc31)[C@H](O)[C@@H]2O | ADORA3 | ligand displacement |  | radioligand |  | cell membranes | 0.0218 |
| O=C1c2ccccc2CCCN1CCCCN1CCN(c2ccccn2)CC1 | DRD2 | ligand displacement |  | radioligand |  |  | 0.209 |
| CCCCC[C@H](O)/C=C/[C@H]1[C@H](O)CC(=O)[C@@H]1CCCCCCC(=O)O | Liver carboxylesterase | enzyme activity | inhibitor | HPLC |  |  | > 28 |
